CHOP inhibitor – inhibitors of CHOP promoter induction, primary screen, cell-based, unfolded protein response, luciferase reporter | CHO-K1 CHOP-promoter luciferase, tunicamycin-induced, 15-18 h | inhibition, % at 10 µM | actives 3.8% (n = 220,000) | AID 2732, 2010;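 active means compounds that reduced the stress-induced luciferase reporter signal by more than about 70% of percent inhibition, limit read from the data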;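 further: 0% = tunicamycin plus vehicle and 100% = wells without tunicamycin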
NR3A LBD binder – binders of NR3A ligand-binding domain, primary screen, biophysical, differential scanning fluorimetry, uHTS; Tm shift relative to glycine control, % at 25 µM; actives 2.5% (n = 340,000); AID 1259313, 2017; NR3A LBD differential scanning fluorimetry, Tm shift; 0% = protein alone, 100% = glycine-bound protein;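 active means melting temperature shift of at least 10% of the positive control shift, at one fixed dose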
T cruzi repl – inhibitors of intracellular T. cruzi growth, primary screen, luminescence, NIH3T3 host cells; actives 1.4% (n = 300,000); inhibition, % (no concentration beside the values); AID 1885, 2009; T. cruzi beta-gal in NIH3T3, 90 h;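 active means mean inhibition across valid replicates above about 55%, limit read from the data; inconclusive means mean below that limit but half or more replicates reach it; inactive means mean below it, under half of replicates reach it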;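 further: signal also drops with host cell toxicity which is not excluded here; 0% = plate median of DMSO wells and 100% = zero luminescence signal; higher percent means less beta-gal luminescence so fewer parasites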
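Assay system: NIH/3T3 host cells with β-galactosidase reporter T. cruzi; input: 5,000 host fibroblasts per well; compound: single 50 nL compound addition per well in DMSO; timing: ≥90 h infection period, 3 h prior cell attachment; measured by: GalScreen β-gal luminescence, detergent lysis, 60 min; evaluation: percent inhibition of parasite-derived β-gal signal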
Beta cell apopt – inhibitors of cytokine-induced beta cell apoptosis, primary screen, luminescence; protection from apoptosis, % (test concentration not listed); actives 0.8% (n = 300,000); INS-1E cytokine-induced death, ATP luminescence, 48 h; percent of positive-control rescue, neutral wells zero;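 active means Every replicate reaches about 75%, or at least half do and their mean reaches it too, limit read from the data; inconclusive means At least half of replicates reach the limit but their mean does not; inactive means Under half of replicates reach the limit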;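 further: 0% = cytokine-treated negative control wells and 100% = positive control rescue; higher means more ATP so stronger rescue from cytokine killing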
CSC inhib – cancer stem cell viability inhibitors, primary screen, luminescence; cancer stem cell-like cells viability; inhibition, % at 7.5 µM; actives 1.1% (n = 300,000); in the data active means inhibition above about 75%; inconclusive means no clear call, values can overlap the other calls; tested in HMLE shEcad cells
PREPL inhibitor – PREPL enzyme inhibitors, primary screen, biochemical, fluorescence polarization; actives 0.68% (n = 320,000); Prolyl endopeptidase-like (Homo sapiens), Q4J6C6; AID 2751, 2010; recombinant PREPL, fluorescence polarization activity-based probe; inhibition, % at 5.96 µM; in the data active means inhibition above about 43%;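 further: 0% = enzyme with DMSO and 100% = wells lacking enzyme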
Target sequence (Q4J6C6 whole entry, looked up): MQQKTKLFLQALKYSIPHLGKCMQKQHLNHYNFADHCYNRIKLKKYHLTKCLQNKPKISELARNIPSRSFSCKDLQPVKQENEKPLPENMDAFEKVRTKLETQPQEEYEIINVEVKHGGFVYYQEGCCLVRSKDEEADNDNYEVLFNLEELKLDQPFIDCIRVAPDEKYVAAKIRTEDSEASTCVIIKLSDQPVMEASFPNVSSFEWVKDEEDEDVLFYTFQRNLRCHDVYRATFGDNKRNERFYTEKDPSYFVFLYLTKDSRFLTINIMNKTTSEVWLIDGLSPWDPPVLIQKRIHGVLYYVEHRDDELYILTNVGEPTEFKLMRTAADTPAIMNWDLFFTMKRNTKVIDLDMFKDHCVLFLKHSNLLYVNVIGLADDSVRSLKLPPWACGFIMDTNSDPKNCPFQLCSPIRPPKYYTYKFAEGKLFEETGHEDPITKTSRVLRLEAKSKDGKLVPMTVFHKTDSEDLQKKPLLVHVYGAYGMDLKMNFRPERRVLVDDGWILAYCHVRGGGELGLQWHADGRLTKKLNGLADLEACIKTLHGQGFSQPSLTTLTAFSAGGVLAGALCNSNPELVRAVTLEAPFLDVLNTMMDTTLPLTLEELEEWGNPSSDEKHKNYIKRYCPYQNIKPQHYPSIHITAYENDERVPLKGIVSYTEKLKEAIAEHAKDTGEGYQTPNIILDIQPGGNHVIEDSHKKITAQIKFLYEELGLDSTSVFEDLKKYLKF
* = called active by the depositor. Sampled rows, rich in hits. Any-hit rate of the full collection: about 6.7%.

What do the screens show for `CC(C)Sc1ncnc2c1oc1ccccc12`?
CHOP inhibitor: 75*; NR3A LBD binder: 0; T cruzi repl: -1; Beta cell apopt: 1; CSC inhib: -13; PREPL inhibitor: -6

Results for Cc1ccc(-c2noc(CN(C(=O)C(c3ccccc3)c3ccccc3)C(C)C)n2)cc1 ?
CHOP inhibitor: 22; NR3A LBD binder: 0; T cruzi repl: 50; Beta cell apopt: 36; CSC inhib: 33; PREPL inhibitor: 15

Results for CC(C)Cc1nnc(NC(=O)CCC(=O)N2CCCCC2)s1 ?
NR3A LBD binder: 3; T cruzi repl: 6; Beta cell apopt: 3; CSC inhib: -24; PREPL inhibitor: 4

How did COc1ccc(C2=NCC(CSc3nnc(-c4ccc5c(c4)OCO5)o3)S2)cc1 (centres undefined) do in these assays?
CHOP inhibitor: 17; NR3A LBD binder: -1; T cruzi repl: 57*; Beta cell apopt: -2; CSC inhib: 9; PREPL inhibitor: -12

How did O=C(Nc1nc2ccc(Cl)cc2s1)c1ccc(Br)o1 do in these assays?
CHOP inhibitor: 74*; NR3A LBD binder: 9; T cruzi repl: -1; Beta cell apopt: 14; CSC inhib: 6; PREPL inhibitor: 14

How did Cc1nc(-c2cccnc2)sc1C(=O)Nc1ccc(Cl)cc1 do in these assays?
CHOP inhibitor: 81*; NR3A LBD binder: -4; T cruzi repl: 13; Beta cell apopt: 3; CSC inhib: -1; PREPL inhibitor: -9

What do the screens show for `S=c1[nH]nc(-c2ccncc2)n1/N=C/c1cn(-c2ccccc2)nc1-c1ccc(Cl)cc1`?
CHOP inhibitor: 91*; NR3A LBD binder: 1; T cruzi repl: 8; Beta cell apopt: 5; CSC inhib: 5; PREPL inhibitor: 10

Results for O=C(c1ccc(Cn2c(=S)[nH]c3ccccc3c2=O)cc1)N1CCN(c2ccccn2)CC1 ?
CHOP inhibitor: 42; NR3A LBD binder: 0; T cruzi repl: -1; Beta cell apopt: 26; CSC inhib: 1; PREPL inhibitor: 9

How did COc1ccccc1NC(=O)/C(=C/c1cccc([N+](=O)[O-])c1)c1ccccc1 do in these assays?
CHOP inhibitor: 26; NR3A LBD binder: 11*; T cruzi repl: 39; Beta cell apopt: 18; CSC inhib: 21; PREPL inhibitor: 3

How did C[n+]1c(-c2ccccc2)cc2c(=Cc3ccc([N+](=O)[O-])cc3)c3ccccc3n21 do in these assays?
NR3A LBD binder: 14*

Results for CCCCCn1c(=O)c(-c2nc3ccccc3[nH]2)c(O)c2ccccc21 ?
CHOP inhibitor: 86*; NR3A LBD binder: 0; T cruzi repl: -3; Beta cell apopt: 32; CSC inhib: 19; PREPL inhibitor: 14

Results for COc1ccccc1Cn1c(=S)[nH]c2ccc(F)cc2c1=O ?
NR3A LBD binder: -4; T cruzi repl: 6; PREPL inhibitor: -4

What do the screens show for `O=C(Nc1ccc2c(c1)OCCO2)c1cccc(Cl)c1`?
NR3A LBD binder: -22; T cruzi repl: 6; CSC inhib: 0; PREPL inhibitor: -1

Results for CCC(=O)N1CCN(c2ccccc2NC(=O)c2ccc([N+](=O)[O-])o2)CC1 ?
NR3A LBD binder: 0; T cruzi repl: 23; Beta cell apopt: -2; CSC inhib: -9; PREPL inhibitor: -5

Results for Oc1c(N=NC(=S)Nc2ccccc2F)c2ccccc2n1Cc1ccc(F)cc1 ?
CHOP inhibitor: -14; NR3A LBD binder: -26; T cruzi repl: 67*; Beta cell apopt: 40; CSC inhib: 41; PREPL inhibitor: 20

How did CSc1ccccc1NC(=O)C1=CC(c2cccs2)=NS(=O)(=O)N1C do in these assays?
NR3A LBD binder: -7; T cruzi repl: -3; Beta cell apopt: -5; PREPL inhibitor: 18

Results for CCOC(=O)C(=O)N(Nc1ccc(C)cc1)c1ccc(C)cc1 ?
CHOP inhibitor: -18; NR3A LBD binder: 11*; T cruzi repl: -13; Beta cell apopt: -2; CSC inhib: -7; PREPL inhibitor: 0

What do the screens show for `O=C(CCCN1C(=O)/C(=C/c2ccccc2Cl)SC1=S)Nc1ccccn1`?
CHOP inhibitor: 91*; NR3A LBD binder: 1; T cruzi repl: 8; Beta cell apopt: -18; PREPL inhibitor: -12

What do the screens show for `Cc1cccc(NC(=O)c2ccc(NS(=O)(=O)c3cccc4cccnc34)cc2)c1`?
NR3A LBD binder: 30*

What do the screens show for `CN(C)c1c2ccccc2nc2c(F)c(F)c(F)c(F)c12`?
CHOP inhibitor: 70*; NR3A LBD binder: -1; T cruzi repl: 27; Beta cell apopt: 6; CSC inhib: 11; PREPL inhibitor: 15

Results for COC(=O)c1nc2n(n1)C(c1cc(OC)ccc1OC)C(C(=O)OC1CCCCC1)=C(C)N2 (centres undefined) ?
CHOP inhibitor: 80*; NR3A LBD binder: 3; T cruzi repl: 15; Beta cell apopt: -4; CSC inhib: 3; PREPL inhibitor: 17

Results for CC1(C)CC2CC(C)(CN2C(=O)NC(=O)c2ccccc2)C1 (centres undefined) ?
CHOP inhibitor: 10; NR3A LBD binder: 1; T cruzi repl: -13; Beta cell apopt: -15; CSC inhib: -8; PREPL inhibitor: 1

Results for CCS(=O)(=O)c1nc2ccccc2n1Cc1ccccn1 ?
CHOP inhibitor: 17; NR3A LBD binder: -2; T cruzi repl: -15; Beta cell apopt: -3; CSC inhib: -3; PREPL inhibitor: 3

Results for CC(C)C(=O)Nc1ccc(N2CCCC2)c(Cl)c1 ?
CHOP inhibitor: -15; NR3A LBD binder: -4; T cruzi repl: 0; Beta cell apopt: 2; CSC inhib: -11; PREPL inhibitor: 10

Results for Cc1cc(C)c2c(=O)[nH]c(SCC(=O)c3ccc(F)c(C)c3)nc2n1 ?
CHOP inhibitor: 64; NR3A LBD binder: 0; T cruzi repl: -6; CSC inhib: -3; PREPL inhibitor: -29

How did c1ccc2oc(-c3[nH]ncc3CN3CCSCC3)cc2c1 do in these assays?
CHOP inhibitor: 9; NR3A LBD binder: 0; T cruzi repl: 7; Beta cell apopt: 0; CSC inhib: -6; PREPL inhibitor: 5

What do the screens show for `Cc1oc(-c2cccc3ccccc23)nc1CN1CCN(c2ncnc3ccccc23)CC1`?
CHOP inhibitor: 82*; NR3A LBD binder: -3; T cruzi repl: 37; Beta cell apopt: 7; CSC inhib: 12; PREPL inhibitor: 6
